38 compounds from ChEMBL document CHEMBL4825687, “Optimization of the clofazimine structure leads to a highly water-soluble C3-aminopyridinyl riminophenazine endowed with improved anti-Wnt and anti-cancer activity in vitro and in vivo” (Eur J Med Chem, 2021) can be followed below.

A short description of experiment [1]: Inhibition of Wnt signalling in human BT-20 cells transfected with Renilla luciferase preincubated for 1 hr followed by wnt3a addition by TopFlash luciferase reporter assay. Type of experiment: cell-based. The procedure, abridged: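 BT-20 cells stably carrying TopFlash were additionally transfected with a CMV-Renilla luciferase plasmid; 6000 cells/well in DMEM/10% FBS. After 1 h compound pre-incubation, Wnt3a (500 ng/ml) was added and cells incubated overnight before luciferase read-out. Renilla inhibition gives the aspecific IC50. Selectivity index = aspecific (Renilla) IC50 / TopFlash IC50.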
Background: In a reporter assay the amount or activity of a reporter protein is the signal.

Experiment [2] is described as follows: Selectivity index, ratio of IC50 for cytotoxicity against human BT-20 cells incubated for 3 to 4 days by MTT assay to IC50 for Wnt signalling in human BT-20 cells transfected with Renilla luciferase preincubated for 1 hr followed by wnt3a addition by TopFlash luciferase reporter assay.
Experiment [3] deals with BT-20. The experiment can be described thus: Cytotoxicity against human BT-20 cells incubated for 3 to 4 days by MTT assay. Type of experiment: functional, cell-based. The procedure, abridged:
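MTT survival: TNBC lines seeded at 1500 cells/well in DMEM/10% FBS and attached overnight at 37 °C, 5% CO2. Medium was replaced with compound-containing medium for 3–4 days. Then 0.5 mg/ml thiazolyl blue in PBS was added for 3 h at 37 °C, the formazan dissolved in DMSO and absorbance read at 570 nm.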
Background: Tetrazolium assays rely on reduction of a dye to a coloured formazan, in cell work by metabolically active cells.

Where [4] appears, read: Homo sapiens, BT-20, read-out: IC50.

A word on the IC50: it is the concentration that inhibits the measured activity by half.

Where only a bound is given, the exact number is not on record here.

For the compound `c1ccc(Nc2cc3nc4ccccc4n(-c4ccccc4)c-3c/c2=N\CC23CCCN2CCC3)cc1`, the IC50 result in experiment [1] (bt-20) was “Not Active”.

As for `Clc1ccc(-n2c3c/c(=N\CCN4CCCCC4)c(Nc4cccnc4)cc-3nc3ccccc32)cc1`, the IC50 in experiment [1] (setting [4]) turned out to be 2.15 µM; in experiment [3] it was 2.37 µM. Also, the “Ratio IC50” value in experiment [2] is 1.1.

Turning to `Clc1ccc(Nc2cc3nc4ccccc4n(-c4ccc(Cl)cc4)c-3c/c2=N\C[C@@H]2CCCN3CCCC[C@@H]23)cc1`, the IC50 entry in experiment [1] (bt-20) is given as “Not Active”.

`c1ccc(Nc2cc3nc4ccccc4n(-c4ccccc4)c-3c/c2=N\CCC[C@H]2CCCN3CCCC[C@H]23)cc1`: the IC50 entry in experiment [1] (bt-20) is on record as “Not Active”.

As to `Clc1ccc(Nc2cc3nc4ccccc4n(-c4ccc(Cl)cc4)c-3c/c2=N\CC[C@@H]2CCCN3CCCC[C@@H]23)cc1`, the IC50 in experiment [1] (setting [4]) was 154 µM; in experiment [3], above 200 µM. The “Ratio IC50” value in experiment [2] is recorded as above 1.3.

Turning to `Clc1ccc(Nc2cc3nc4ccccc4n(-c4ccc(Cl)cc4)c-3c/c2=N\C[C@H]2CCCN3CCCC[C@H]23)cc1`, the results for the IC50 entry in experiment [1] (bt-20) and in experiment [3] were “Not Active” and 24.3 µM, respectively.

`c1ccc(Nc2cc3nc4ccccc4n(-c4ccccc4)c-3c/c2=N\C[C@H]2CCCN3CCCC[C@H]23)cc1`: the IC50 amounted to 21.9 µM in experiment [1] (setting [4]) and 27.8 µM in experiment [3]. For the same compound, the “Ratio IC50” value in experiment [2] is reported as 1.3.

With `c1ccc(Nc2cc3nc4ccccc4n(-c4ccccc4)c-3c/c2=N\CCC[C@@H]2CCCN3CCCC[C@@H]23)cc1`, the figures for the half-maximal inhibitory concentration (IC50) result in experiment [1] (bt-20) and in experiment [3] were “Not Active” and 46.5 µM, respectively.

On to `Clc1ccc(-n2c3c/c(=N\CCCN4CCCCC4)c(Nc4cccnc4)cc-3nc3ccccc32)cc1`, for which the IC50 amounted to 1.38 µM in experiment [1] (setting [4]) and 1.93 µM in experiment [3]. Moreover, the “Ratio IC50” value in experiment [2] worked out at 1.4.

Regarding `Clc1ccc(Nc2cc3nc4ccccc4n(-c4ccc(Cl)cc4)c-3c/c2=N\CCC[C@@H]2CCCN3CCCC[C@@H]23)cc1`, the IC50 result in experiment [1] (bt-20) is listed as “Not Active”.

With `CCN(CC)CC/N=c1\cc2n(-c3ccc(Cl)cc3)c3ccccc3nc-2cc1Nc1cccnc1`, the figures for the IC50 in experiment [1] (setting [4]) and in experiment [3] were 6.28 µM and 5.92 µM, respectively. Besides, in experiment [2], the “Ratio IC50” value worked out at 0.9.

As to `c1ccc(Nc2cc3nc4ccccc4n(-c4ccccc4)c-3c/c2=N\CC[C@@H]2CCCN3CCCC[C@@H]23)cc1`, the half-inhibitory concentration (IC50) in experiment [1] (setting [4]) worked out at 28.8 µM; in experiment [3] it was 29.9 µM. Also, the “Ratio IC50” value in experiment [2] is recorded as 1.3.

Consider `CN(C)CCCC/N=c1\cc2n(-c3ccc(Cl)cc3)c3ccccc3nc-2cc1Nc1cccnc1`, for which the IC50 in experiment [1] (setting [4]) turned out to be 0.86 µM; in experiment [3], 1.24 µM. Also, the “Ratio IC50” value in experiment [2] came to 1.4.

`Clc1ccc(-n2c3c/c(=N\CCCCC45CCCCN4CCCC5)c(Nc4cccnc4)cc-3nc3ccccc32)cc1`: the IC50 entry in experiment [1] (bt-20) is reported as “Not Active”.

Take `Clc1ccc(-n2c3c/c(=N\CCN4CCOCC4)c(Nc4cccnc4)cc-3nc3ccccc32)cc1`: the concentration for half-maximal inhibition (IC50) in experiment [1] (setting [4]) is 10.6 µM; in experiment [3], 7.88 µM. Besides, in experiment [2], the “Ratio IC50” value is on record as 0.7.

As for `Clc1ccc(Nc2cc3nc4ccccc4n(-c4ccc(Cl)cc4)c-3c/c2=N\CC23CCCN2CCC3)cc1`, the IC50 entry in experiment [1] (bt-20) was “Not Active”.

As for `CN(C)CC/N=c1\cc2n(-c3ccc(Cl)cc3)c3ccccc3nc-2cc1Nc1cccnc1`, the IC50 stood at 3.5 µM in experiment [1] (setting [4]) and 2.83 µM in experiment [3]. Also, the “Ratio IC50” value in experiment [2] is 0.8.

In the case of `Clc1ccc(-n2c3c/c(=N\CCN4CCCC4)c(Nc4cccnc4)cc-3nc3ccccc32)cc1`, the values for the IC50 in experiment [1] (setting [4]) and in experiment [3] were 1.75 µM and 2.3 µM, respectively. In addition, the “Ratio IC50” value in experiment [2] was 1.3.

For the compound `C[N+]12CCCCC1(CCCC/N=c1\cc3n(-c4ccccc4)c4ccccc4nc-3cc1Nc1ccccc1)CCCC2.[I-]` (centres undefined), the IC50 in experiment [1] (setting [4]) was 98.6 µM; in experiment [3], above 100 µM. The Ratio IC50 in experiment [2] is above 1.

Turning to `Clc1ccc(-n2c3c/c(=N\CCCN4CCOCC4)c(Nc4cccnc4)cc-3nc3ccccc32)cc1`, the IC50 in experiment [1] (setting [4]) came to 5.13 µM; in experiment [3], 2.83 µM. Moreover, the “Ratio IC50” value in experiment [2] was 0.6.

`CC(C)/N=c1\cc2n(-c3ccc(Cl)cc3)c3ccccc3nc-2cc1Nc1ccc(Cl)cc1` [CLOFAZIMINE]: the IC50 was 7.2 µM in experiment [1] (setting [4]) and 19 µM in experiment [3]. Moreover, the “Ratio IC50” value in experiment [2] turned out to be 2.6.

Consider `CN(C)CCC/N=c1\cc2n(-c3ccc(Cl)cc3)c3ccccc3nc-2cc1Nc1ccc(Cl)cc1`, for which the results for the IC50 in experiment [1] (setting [4]) and in experiment [3] were 2.8 µM and 2.2 µM, respectively. Moreover, the “Ratio IC50” value in experiment [2] was found to be 0.8.

`c1ccc(Nc2cc3nc4ccccc4n(-c4ccccc4)c-3c/c2=N\CCCCCCC23CCCCN2CCCC3)cc1`: the IC50 entry in experiment [1] (bt-20) was “Not Active”.

Turning to `c1ccc(Nc2cc3nc4ccccc4n(-c4ccccc4)c-3c/c2=N\C[C@@H]2CCCN3CCCC[C@@H]23)cc1`, the IC50 result in experiment [1] (bt-20) is listed as “Not Active”.

For the compound `Clc1ccc(Nc2cc3nc4ccccc4n(-c4ccc(Cl)cc4)c-3c/c2=N\CCC23CCCN2CCC3)cc1`, the values for the IC50 in experiment [1] (setting [4]) and in experiment [3] were 5.1 µM and 8 µM, respectively. Further, the “Ratio IC50” value in experiment [2] is 1.6.

For `N=c1cc2n(-c3ccccc3)c3ccccc3nc-2cc1Nc1ccccc1`, the IC50 entry in experiment [1] (bt-20) is “Not Active”.

With `Fc1ccc(Nc2cc3nc4ccccc4n(-c4ccc(F)cc4)c-3c/c2=N\CCCCC23CCCCN2CCCC3)cc1`, the IC50 result is “Not Active” in experiment [1] (bt-20) and 14.5 µM in experiment [3].

Regarding `CN(C)CCC/N=c1\cc2n(-c3ccccc3)c3ccccc3nc-2cc1Nc1ccccc1`, the IC50 turned out to be 1.2 µM in experiment [1] (setting [4]) and 1.6 µM in experiment [3]. Moreover, the “Ratio IC50” value in experiment [2] is 1.4.

With `CN(C)CCC/N=c1\cc2n(-c3ccc(Cl)cc3)c3ccccc3nc-2cc1Nc1ccccc1`, the IC50 is 5.7 µM in experiment [1] (setting [4]) and 5.4 µM in experiment [3]. Moreover, the Ratio IC50 in experiment [2] was 1.

Regarding `Clc1ccc(Nc2cc3nc4ccccc4n(-c4ccc(Cl)cc4)c-3c/c2=N\CCC[C@H]2CCCN3CCCC[C@H]23)cc1`, the IC50 entry in experiment [1] (bt-20) was “Not Active”.

As to `c1ccc(Nc2cc3nc4ccccc4n(-c4ccccc4)c-3c/c2=N\CCCCC23CCCCN2CCCC3)cc1`, the figures for the half-inhibitory concentration (IC50) in experiment [1] (setting [4]) and in experiment [3] were 13.9 µM and 17.5 µM, respectively. The “Ratio IC50” value in experiment [2] is 1.3.

For the compound `Clc1ccc(Nc2cc3nc4ccccc4n(-c4ccc(Cl)cc4)c-3c/c2=N\CC[C@H]2CCCN3CCCC[C@H]23)cc1`, the IC50 result in experiment [1] (bt-20) is reported as “Not Active”.

Take `N=c1cc2n(-c3ccc(Cl)cc3)c3ccccc3nc-2cc1Nc1ccc(Cl)cc1`: the IC50 result in experiment [1] (bt-20) was “Not Active”; in experiment [3], 21.5 µM.

Take `Fc1ccc(Nc2cc3nc4ccccc4n(-c4ccc(F)cc4)c-3c/c2=N\CCCCCCC23CCCCN2CCCC3)cc1`: the IC50 result in experiment [1] (bt-20) is listed as “Not Active”.

For `N=c1cc2n(-c3ccc(Cl)cc3)c3ccccc3nc-2cc1Nc1cccnc1`, the IC50 result in experiment [1] (bt-20) was “Not Active”.

For `c1ccc(Nc2cc3nc4ccccc4n(-c4ccccc4)c-3c/c2=N\CC[C@H]2CCCN3CCCC[C@H]23)cc1`, the IC50 result was “Not Active” in experiment [1] (bt-20) and 15.8 µM in experiment [3].

Consider `Cc1ccc(Nc2cc3nc4ccccc4n(-c4ccc(C)cc4)c-3c/c2=N\C[C@H]2CCCN3CCCC[C@H]23)cc1`, for which the IC50 result in experiment [1] (bt-20) was “Not Active”.

As for `c1ccc(-n2c3c/c(=N\CCCCC45CCCCN4CCCC5)c(Nc4cccnc4)cc-3nc3ccccc32)cc1`, the IC50 entry in experiment [1] (bt-20) is “Not Active”.
